Experimental data gathered from unrelated publications.
Each line is one published result; the experiments were not run side by side. In brackets after ≈: the same amount, converted by molar mass.

| SMILES | target or system | test | system | setting | measurement | value |
| --- | --- | --- | --- | --- | --- | --- |
| CC(C)CN(C[C@@H](O)[C@H](Cc1ccccc1)NC(=O)O[C@H]1CO[C@H]2OCC[C@H]21)S(=O)(=O)c1ccc(N)cc1 | Human immunodeficiency virus 1 | viral replication | MT4 |  | IC50 | 0.0032 µM |
| COC(=O)c1cc(-c2cccc(NC(=O)Nc3ccccc3)c2)on1 | Mycolicibacterium fortuitum | microbial growth, broth dilution | ATCC6841 | 48 h | MIC | > 64 µg/mL |
| Cc1ccc(-c2nc3ccc(C)cn3c2CC(=O)N(C)C)cc1 | Mycobacterium marinum | microbial growth |  | 5 days | MIC | > 50 µM |
| Nc1nc2c(ncn2COCCO)c(=O)[nH]1 | Cowpox virus | microbial growth |  |  | MIC50 | 250 µM (≈ 56.3 µg/mL) |
| CO[C@H]1/C=C/O[C@@]2(C)Oc3c(C)c(O)c4c(O)c(c(/C=N/N5CCN(C)CC5)c(O)c4c3C2=O)NC(=O)/C(C)=C\C=C\[C@H](C)[C@H](O)[C@@H](C)[C@@H](O)[C@@H](C)[C@H](OC(C)=O)[C@@H]1C | Mycolicibacterium fortuitum | microbial growth | ATCC6841 |  | MIC | 3.1 to 6.2 µg/mL |
| N#Cc1ccc(NC(=S)NN=Cc2ccc(O)cc2)cc1 | CCRF-CEM | cell growth or viability |  | 72 h | IC50 | 107 µg/mL |
| N.N.[Cl][Pt][Cl] | 184B5 | cell growth or viability |  |  | IC50 | 5.73 µM |
| CC(C(=O)N1CCCC1)c1cccc(C(OC(=O)N2CCCC2)c2ccccc2)c1 (stereo not shown) | CCRF-CEM | cell growth or viability |  | 72 h | IC50 | 42 µM |
| N.N.[Cl][Pt][Cl] | PK-59 | cell growth or viability, MTT |  | 24 h | IC50 | 2.66 µM |
| COC(=O)c1cc(-c2cccc(NC(=S)Nc3ccc([N+](=O)[O-])cc3)c2)on1 | Mycolicibacterium fortuitum | microbial growth, broth dilution | ATCC6841 | 48 h | MIC | > 64 µg/mL |
| Nc1nc(O)c2ncn(COC(CO)CO)c2n1 | Cowpox virus | microbial growth |  |  | MIC50 | > 100 µM |
| Cc1ccnc2c1NC(=O)c1cccnc1N2C1CC1 | Human immunodeficiency virus 1 | viral replication, inhibitor | human PBMC | clinical isolate | IC90 | 0.227 µM |
| COC(=O)c1cc(-c2cccc(NC(=O)Nc3ccccc3F)c2)on1 | Mycolicibacterium fortuitum | microbial growth, broth dilution | ATCC6841 | 48 h | MIC | > 64 µg/mL |
| CCOC(=O)c1c(CSc2ccccc2)n(C)c2cc(Br)c(O)c(CN(C)C)c12 | Cowpox virus | microbial growth |  |  | MIC50 | > 37 µM |
| CC(C(=O)n1nnc2ccccc21)c1cccc(C(OC(=O)n2nnc3ccccc32)c2ccccc2)c1 (stereo not shown) | CCRF-CEM | cell growth or viability |  | 72 h | IC50 | 67 µM |
| COC(=O)c1cc(-c2cccc(NC(=O)Nc3cc(Cl)ccc3Cl)c2)on1 | Mycolicibacterium fortuitum | microbial growth, broth dilution | ATCC6841 | 48 h | MIC | > 64 µg/mL |
| COc1ccc(C=NNC(=S)Nc2ccc(C#N)cc2)cc1 | CCRF-CEM | cell growth or viability |  | 72 h | IC50 | > 200 µg/mL |
| Nc1ccn(C[C@@H](CO)OCP(=O)(O)O)c(=O)n1 | Cowpox virus | viral replication |  |  | IC50 | 30 µM |
| COC(=O)c1cc(-c2cccc(NC(=S)Nc3cccc(Br)c3)c2)on1 | Mycolicibacterium fortuitum | microbial growth, broth dilution | ATCC6841 | 48 h | MIC | > 64 µg/mL |
